For orientation: IC50 means the concentration needed to halve the response being measured. Broadly, the Ki is the dissociation constant of the complex between target and ligand, obtained from inhibition or displacement.

The text below walks through data of ChEMBL document CHEMBL3763022, “Potent dual inhibitors of Plasmodium falciparum M1 and M17 aminopeptidases through optimization of S1 pocket interactions” (Eur J Med Chem, 2016).

The test system of one series is Plasmodium falciparum. The series is described as follows: Antiparasitic activity against Plasmodium falciparum Dd2 assessed as growth inhibition after 72 hrs by DAPI staining-based confocal image analysis. The format is functional, organism-based. The following applies: Dd2, 72 h. Put shortly:
(§1)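 Sorbitol-synchronised ring-stage parasites in human O+ erythrocytes at 2% parasitaemia, 0.3% haematocrit, incubated 72 h at 37 °C (5% CO2) with three-step log serial dilutions from 20 μM top, 0.4% DMSO final. Staining with DAPI/saponin/Triton X/EDTA in PBS, confocal imaging, parasite count.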
In the case of `CC(C)(C)C(=O)NC(C(=O)NO)c1ccc(-c2cccc(F)c2)cc1` (stereo not given), the IC50 was determined as 0.226 µM.
For the compound `CC(C)(C)C(=O)NC(C(=O)NO)c1ccc(Br)cc1` (stereo not given), the IC50 was determined as 0.194 µM.
As to `CC(C)(C)C(=O)NC(C(=O)NO)c1ccc(-c2ccsc2)cc1` (stereo not given), the IC50 is 0.11 µM.
As to `CC(C)(C)C(=O)NC(C(=O)NO)c1ccc(-c2cc(F)cc(F)c2)cc1` (stereo not given), the IC50 was 0.239 µM.
With `CC(C)(C)C(=O)NC(C(=O)NO)c1ccc(-c2ccccc2F)cc1` (stereo not given), the IC50 was 0.207 µM.
Still for that read-out and setting: for `CC(C)(C)C(=O)NC(C(=O)NO)c1ccc(-c2ccccc2)cc1` (stereo not given) the value was 0.19 µM; for `CC(C)(C)C(=O)NC(C(=O)NO)c1ccc(-c2ccc(F)cc2F)cc1` (stereo not given), 0.164 µM.
For `CC(C)(C)C(=O)NC(C(=O)NO)c1ccc(-c2ccc(F)c(F)c2)cc1` (stereo not given), the IC50 amounted to 0.17 µM.
`CC(C)(C)C(=O)NC(C(=O)NO)c1ccc(-c2ccc(F)cc2)cc1` (stereo not given): the IC50 came out at 0.225 µM.
`CC(C)(C)C(=O)NC(C(=O)NO)c1ccc(-c2c(F)c(F)c(F)c(F)c2F)cc1` (stereo not given): the IC50 amounted to 0.461 µM.

The next series relates to Plasmodium falciparum. The series is described as follows: Antiparasitic activity against Plasmodium falciparum 3D7 assessed as growth inhibition after 72 hrs by DAPI staining-based confocal image analysis. The class given is functional, organism-based. The conditions noted are these: 3D7, 72 h. Put shortly: as §1
Turning to `CC(C)(C)C(=O)NC(C(=O)NO)c1ccc(-c2cccc(F)c2)cc1` (stereo not given), the IC50 was 0.162 µM.
For the compound `CC(C)(C)C(=O)NC(C(=O)NO)c1ccc(Br)cc1` (stereo not given), the IC50 came to 0.169 µM.
In the case of `CC(C)(C)C(=O)NC(C(=O)NO)c1ccc(-c2ccsc2)cc1` (stereo not given), the IC50 was 0.103 µM.
As for `CC(C)(C)C(=O)NC(C(=O)NO)c1ccc(-c2cc(F)cc(F)c2)cc1` (stereo not given), the IC50 turned out to be 0.144 µM.
`CC(C)(C)C(=O)NC(C(=O)NO)c1ccc(-c2ccccc2F)cc1` (stereo not given): the IC50 stood at 0.131 µM.
For the compound `CC(C)(C)C(=O)NC(C(=O)NO)c1ccc(-c2ccccc2)cc1` (stereo not given), the IC50 is 0.096 µM.
`CC(C)(C)C(=O)NC(C(=O)NO)c1ccc(-c2ccc(F)cc2F)cc1` (stereo not given): the IC50 worked out at 0.109 µM.
As to `CC(C)(C)C(=O)NC(C(=O)NO)c1ccc(-c2ccc(F)c(F)c2)cc1` (stereo not given), the IC50 turned out to be 0.139 µM.
Consider `CC(C)(C)C(=O)NC(C(=O)NO)c1ccc(-c2ccc(F)cc2)cc1` (stereo not given), for which the IC50 is 0.126 µM.
As to `CC(C)(C)C(=O)NC(C(=O)NO)c1ccc(-c2c(F)c(F)c(F)c(F)c2F)cc1` (stereo not given), the IC50 is 0.13 µM.

For another series, the system named is Plasmodium falciparum. The series is described as follows: Antiparasitic activity against chloroquine/quinine/pyrimethamine/sulfadoxine/NITD609-resistant Plasmodium falciparum Dd2 clone 2 assessed as growth inhibition after 72 hrs by DAPI staining-based confocal image analysis. The format is functional, organism-based. The following applies: Dd2, 72 h. Put shortly:
as §1
In the case of `CC(C)(C)C(=O)NC(C(=O)NO)c1ccc(-c2cccc(F)c2)cc1` (stereo not given), the IC50 worked out at 0.316 µM.
As for `CC(C)(C)C(=O)NC(C(=O)NO)c1ccc(Br)cc1` (stereo not given), the 50% inhibitory concentration (IC50) is 0.163 µM.
Turning to `CC(C)(C)C(=O)NC(C(=O)NO)c1ccc(-c2ccsc2)cc1` (stereo not given), the half-inhibitory concentration (IC50) worked out at 0.1 µM.
For the compound `CC(C)(C)C(=O)NC(C(=O)NO)c1ccc(-c2cc(F)cc(F)c2)cc1` (stereo not given), the IC50 stood at 0.232 µM.
On the same count and under the same terms, for `CC(C)(C)C(=O)NC(C(=O)NO)c1ccc(-c2ccccc2F)cc1` (stereo not given) the value was 0.21 µM.
On to `CC(C)(C)C(=O)NC(C(=O)NO)c1ccc(-c2ccccc2)cc1` (stereo not given), for which the IC50 came to 0.219 µM.
On the same count and under the same terms, for `CC(C)(C)C(=O)NC(C(=O)NO)c1ccc(-c2ccc(F)cc2F)cc1` (stereo not given) the value was 0.216 µM; for `CC(C)(C)C(=O)NC(C(=O)NO)c1ccc(-c2ccc(F)c(F)c2)cc1` (stereo not given), 0.195 µM.
As for `CC(C)(C)C(=O)NC(C(=O)NO)c1ccc(-c2ccc(F)cc2)cc1` (stereo not given), the IC50 amounted to 0.193 µM.
For `CC(C)(C)C(=O)NC(C(=O)NO)c1ccc(-c2c(F)c(F)c(F)c(F)c2F)cc1` (stereo not given), the IC50 was 0.408 µM.

System in the next series: not listed separately
The series is described as follows: Inhibition of recombinant Plasmodium falciparum M1 aminopeptidase using H-Leu-NHMec as substrate preincubated for 10 mins followed by addition of substrate by spectrofluorimetric analysis.
Settings: not given
A digest of the protocol:
(§2)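 E. coli-expressed enzymes, purified by Ni-NTA and size exclusion. Preincubation 10 min at 37°C with inhibitor: M1 in 100 mM Tris pH 8.0; M17 in 50 mM Tris pH 8.0, 2 mM CoCl2. Substrate H-Leu-NHMec kept below Km. Fluorescence ex 355/em 460 nm followed to steady-state velocity. Inhibitor range 500pM–500 μM. Ki from Dixon plots (1/V vs [I]).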
On to `CC(C)(C)C(=O)NC(C(=O)NO)c1ccc(-c2cccc(F)c2)cc1` (stereo not given), for which the Ki amounted to 0.55 µM.
On to `CC(C)(C)C(=O)NC(C(=O)NO)c1ccc(Br)cc1` (stereo not given), for which the Ki stood at 0.065 µM.
With `CC(C)(C)C(=O)NC(C(=O)NO)c1ccc(-c2ccsc2)cc1` (stereo not given), the Ki is 0.64 µM.
On the same count and under the same terms, for `CC(C)(C)C(=O)NC(C(=O)NO)c1ccc(-c2cc(F)cc(F)c2)cc1` (stereo not given) the value was 0.58 µM.
Still for that read-out and setting: for `CC(C)(C)C(=O)NC(C(=O)NO)c1ccc(-c2ccccc2F)cc1` (stereo not given) the value was 1.6 µM; for `CC(C)(C)C(=O)NC(C(=O)NO)c1ccc(-c2ccccc2)cc1` (stereo not given), 1.6 µM.
In the case of `CC(C)(C)C(=O)NC(C(=O)NO)c1ccc(-c2ccc(F)cc2F)cc1` (stereo not given), the Ki is 2.5 µM.
As to `CC(C)(C)C(=O)NC(C(=O)NO)c1ccc(-c2ccc(F)c(F)c2)cc1` (stereo not given), the Ki amounted to 1.4 µM.
On the same count and under the same terms, for `CC(C)(C)C(=O)NC(C(=O)NO)c1ccc(-c2ccc(F)cc2)cc1` (stereo not given) the value was 6.5 µM; for `CC(C)(C)C(=O)NC(C(=O)NO)c1ccc(-c2c(F)c(F)c(F)c(F)c2F)cc1` (stereo not given), 1.8 µM.

The next series deals with HEK293. The series is described as follows: Cytotoxicity against HEK293 cells assessed as cell viability after 72 hrs by resazurin assay. The conditions noted are these: human, hek293, 72 h. The format is cell-based. A digest of the protocol:
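HEK293 cells in DMEM with 10% FCS, seeded at 2000 cells/well and left to adhere overnight. Compound dose response with top final 40 μM, 0.4% DMSO. Exposure 72 h at 37 °C, 5% CO2. Medium then replaced by 44 μM resazurin in serum-free DMEM for 4-6 h. Fluorescence read at ex/em 530/595 nm.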
(Resazurin is reduced to fluorescent resorufin, in cell work by metabolically active cells.)
Regarding `CC(C)(C)C(=O)NC(C(=O)NO)c1ccc(-c2cccc(F)c2)cc1` (stereo not given), the Activity entry is “Non-toxic”.
For the compound `CC(C)(C)C(=O)NC(C(=O)NO)c1ccc(Br)cc1` (stereo not given), the Activity result is given as “Non-toxic”.
Turning to `CC(C)(C)C(=O)NC(C(=O)NO)c1ccc(-c2ccsc2)cc1` (stereo not given), the Activity result is “Non-toxic”.
As to `CC(C)(C)C(=O)NC(C(=O)NO)c1ccc(-c2cc(F)cc(F)c2)cc1` (stereo not given), the Activity entry is reported as “Non-toxic”.
With `CC(C)(C)C(=O)NC(C(=O)NO)c1ccc(-c2ccccc2F)cc1` (stereo not given), the Activity result is given as “Non-toxic”.
In the case of `CC(C)(C)C(=O)NC(C(=O)NO)c1ccc(-c2ccccc2)cc1` (stereo not given), the Activity entry was “Non-toxic”.
With `CC(C)(C)C(=O)NC(C(=O)NO)c1ccc(-c2ccc(F)cc2F)cc1` (stereo not given), the Activity result is on record as “Non-toxic”.
Consider `CC(C)(C)C(=O)NC(C(=O)NO)c1ccc(-c2ccc(F)c(F)c2)cc1` (stereo not given), for which the Activity entry is given as “Non-toxic”.
Take `CC(C)(C)C(=O)NC(C(=O)NO)c1ccc(-c2ccc(F)cc2)cc1` (stereo not given): the Activity entry is “Non-toxic”.
Still for that read-out and setting: for `CC(C)(C)C(=O)NC(C(=O)NO)c1ccc(-c2c(F)c(F)c(F)c(F)c2F)cc1` (stereo not given) the value was “Non-toxic”.

System in the next series: not listed separately
The experiment in a line: Inhibition of recombinant Plasmodium falciparum M17 aminopeptidase using H-Leu-NHMec as substrate preincubated for 10 mins followed by addition of substrate by spectrofluorimetric analysis.
Settings: not given
Put shortly: as §2
Consider `CC(C)(C)C(=O)NC(C(=O)NO)c1ccc(-c2cccc(F)c2)cc1` (stereo not given), for which the Ki amounted to 0.0062 µM.
For the compound `CC(C)(C)C(=O)NC(C(=O)NO)c1ccc(Br)cc1` (stereo not given), the Ki was 0.041 µM.
Consider `CC(C)(C)C(=O)NC(C(=O)NO)c1ccc(-c2ccsc2)cc1` (stereo not given), for which the Ki was found to be 0.0091 µM.
Take `CC(C)(C)C(=O)NC(C(=O)NO)c1ccc(-c2cc(F)cc(F)c2)cc1` (stereo not given): the Ki was found to be 0.092 µM.
In the case of `CC(C)(C)C(=O)NC(C(=O)NO)c1ccc(-c2ccccc2F)cc1` (stereo not given), the Ki came to 0.012 µM.
Take `CC(C)(C)C(=O)NC(C(=O)NO)c1ccc(-c2ccccc2)cc1` (stereo not given): the Ki came out at 0.007 µM.
Regarding `CC(C)(C)C(=O)NC(C(=O)NO)c1ccc(-c2ccc(F)cc2F)cc1` (stereo not given), the Ki is 0.0052 µM.
Same read-out and setting: the figure for `CC(C)(C)C(=O)NC(C(=O)NO)c1ccc(-c2ccc(F)c(F)c2)cc1` (stereo not given) is 0.0064 µM; for `CC(C)(C)C(=O)NC(C(=O)NO)c1ccc(-c2ccc(F)cc2)cc1` (stereo not given) it is 0.033 µM; for `CC(C)(C)C(=O)NC(C(=O)NO)c1ccc(-c2c(F)c(F)c(F)c(F)c2F)cc1` (stereo not given) it is 0.0084 µM.
